In general, GI50 refers to the concentration giving 50% growth inhibition. Lower therefore signals greater sensitivity of the cells. What is called IC50 is the point on the concentration scale where inhibition reaches its midpoint. As usually defined, the pKa is the negative logarithm of the acid dissociation constant.

This note sets out measurements from ChEMBL document CHEMBL1154738, “Vascular disrupting activity of tubulin-binding 1,5-diaryl-1H-imidazoles” (J Med Chem, 2009).

Data set [1] concerns NCI-H460. The data set can be described thus: Growth inhibition of human NCI-H460 cells after 3 days by crystal violet staining. In kind it is functional. As to conditions: NCI-H460, 72 h.
The test system of data set [2] is HCT-15. The data set can be described thus: Growth inhibition of human HCT15 cells after 3 days by crystal violet staining. Type of data set: functional. As to conditions: HCT-15, 72 h.
Data set [3] can be described thus: Growth inhibition of human NCI60 cells after 3 days by crystal violet staining. In kind it is functional. To be noted: NCI60, 72 h.
The test system of data set [4] is HUVEC. The data set can be described thus: Cytotoxicity against HUVEC after 72 hrs by crystal violet staining. Type of data set: functional, cell-based, Homo sapiens.
In data set [5] the test system is HUVEC. The data set can be described thus: Vascular disrupting activity in HUVEC assessed as change in cell morphology with detachment form substrate after 1 hr by crystal violet staining-based inverted light microscopy. Type of data set: functional, Homo sapiens. The method, boiled down: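 HUVEC treated for 1 h with compound; morphology (cell retraction, rounding, detachment from substrate) examined by light microscopy.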

Data set [6] deals with HUVEC. The data set can be described thus: Vascular disrupting activity in HUVEC assessed as appearance of blebbing morphology of rounded cells at 0.1 uM after 1 hr by FITC-onjugated DAPI staining-based immunofluorescence assay. Type of data set: functional, cell-based. To be noted: Homo sapiens. In a few lines:
(§1)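 HUVEC exposed to vehicle or compound (0.1-1 μM range) for 1 h, then tubulin cytoskeleton examined by immunofluorescence for microtubule disorganization and blebbing of rounded cells.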

Data set [7] relates to HUVEC. The data set can be described thus: Vascular disrupting activity in HUVEC assessed as disorganization of microtubule at 0.1 uM after 1 hr by FITC-onjugated DAPI staining-based immunofluorescence assay. Type of data set: functional, cell-based. As to conditions: Homo sapiens. The method, boiled down: as §1
In data set [8] the test system is HUVEC. As to the kind of experiment: Cytotoxicity against HUVEC after 1 hr by crystal violet staining. In kind it is functional, cell-based, Homo sapiens.
Data set [9] relates to HUVEC. The data set can be described thus: Vascular disrupting activity in HUVEC assessed as disruption of capillary-like structure formation on permissive matrix at 1 uM after 1 hr by microscopy. In kind it is functional, cell-based. To be noted: Homo sapiens. The method, boiled down:
(§2)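 HUVEC seeded on 3D Matrigel form capillary-like cord networks by 24 h; compound then added to formed cords and images taken 1 h later to assess cord disruption and shortening.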

The subject of data set [10] is HUVEC. The data set can be described thus: Vascular disrupting activity in HUVEC assessed as disorganization of microtubule after 1 hr by FITC-onjugated DAPI staining-based immunofluorescence assay. To be noted: Homo sapiens. Type of data set: functional, cell-based. In a few lines:
as §1

The test system of data set [11] is MDA-MB-435. As to the kind of experiment: Induction of necrosis in central region of human MDA-MB-435 cells exenografted in NCr nu/nu mouse at 80 mg/kg, ip administered as single dose measured after 24 hrs by haematoxylin/eosin staining-based histopathological analysis. In kind it is functional, organism-based. Set-up: dose 80 mg/kg. (In xenograft studies the graft and the host belong to different species.)

Data set [12] relates to Mus musculus. The data set can be described thus: Vascular disrupting activity in C57BL/6N mouse assessed as rapid decrease in FGF2-induced vessel formation on permissive matrix at 20 m/kg, ip after 1 hr by FTC-conjugated staining based confocal microscopy. Type of data set: functional, organism-based. The method, boiled down:
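Matrigel plug containing FGF-2 implanted in mice, vessels allowed to form over 7 days (plug without FGF-2 as negative control). Single ip dose given, then functional perfused vessels visualized 1 h later with FITC-isolectin B4 by confocal microscopy; at least three images per sample, n = 5.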

Data set [13] concerns MDA-MB-435. The data set can be described thus: Induction of necrosis in central region of human MDA-MB-435 cells exenografted in NCr nu/nu mouse at 20 mg/kg, ip administered as single dose measured after 24 hrs by haematoxylin/eosin staining-based histopathological analysis. In kind it is functional, organism-based. More on the design: dose 20 mg/kg.
The test system of data set [14] is HUVEC. The data set can be described thus: Vascular disrupting activity in HUVEC assessed as disruption of capillary-like structure formation on permissive matrix at 0.1 uM after 1 hr by microscopy. In kind it is functional, cell-based. To be noted: Homo sapiens. In a few lines:
as §2

The test system of data set [15] is HUVEC. As to the kind of experiment: Vascular disrupting activity in HUVEC assessed as appearance of blebbing morphology of rounded cells after 1 hr by FITC-onjugated DAPI staining-based immunofluorescence assay. In kind it is functional, cell-based. To be noted: Homo sapiens. The method, boiled down: as §1
Data set [16] is described as follows: Dissociation constant, pKa of the compound. In kind it is physicochemical.

Calls of active or inactive are those of the source. The calls are words filed in the database; no cut-off is given here. Bounds are passed on as bounds.

For `COc1cc(-n2ccnc2-c2ccc(N(C)C)cc2)cc(OC)c1OC`, the GI50 in [1] was 270 nM; in [2], 80 nM.

As for `COc1ccc(/C=C\c2cc(OC)c(OC)c(OC)c2)cc1O` [COMBRETASTATIN A4], the GI50 in data set [3] was 100 nM; in data set [1] it was under 10 nM; in data set [2] it was under 10 nM. For the same compound, the IC50 came to 5 nM in data set [4] (Homo sapiens, HUVEC, 72 h); 10 nM in data set [5] (Homo sapiens, HUVEC, 1 h); 400 nM in data set [8] (Homo sapiens, HUVEC, 1 h). For the same compound, the outcome in [6] and in data set [7] was Active.

As to `COc1cc(-n2cncc2-c2ccc3ccccc3c2)cc(OC)c1OC` [listing 1 of 3 here], the outcome in data set [9], in [11], in data set [12], in data set [13] and in [14] was Active. Besides, the Activity entry in data set [10] and in data set [15] was “Dose-dependent effect” in each case.

Turning to `COc1cc(-n2cncc2-c2ccc(N(C)C)cc2)cc(OC)c1OC`, the GI50 came to 79 nM in data set [1] and 36 nM in [2].

In data set [16], `COc1cc(-n2cncc2-c2ccc3ccccc3c2)cc(OC)c1OC` [listing 2 of 3 here] displayed a pKa of 5.58. The IC50 in data set [4] (huvec) was found to be 110 nM; in [5] (huvec), 40 nM; in [8] (huvec) it was 2100 nM.

Turning to `COc1cc(-n2cncc2-c2ccc3ccccc3c2)cc(OC)c1OC` [listing 3 of 3 here], the GI50 was 72.4 nM in [3], 18 nM in [1] and 17 nM in [2]. Further, the figures for the IC50 in data set [4] (huvec), in [5] (huvec) and in [8] (huvec) were 540 nM, 41500 nM and 28300 nM, respectively.

Consider `COc1ccc(-c2cncn2-c2cc(OC)c(OC)c(OC)c2)cc1F`, for which the GI50 in [3] is 39.8 nM; in [1], under 10 nM; in data set [2] it was under 10 nM. The IC50 in data set [4] (Homo sapiens, HUVEC, 72 h) was 450 nM; in data set [5] (Homo sapiens, HUVEC, 1 h), 17300 nM; in data set [8] (Homo sapiens, HUVEC, 1 h), 17000 nM.

In the case of `COc1ccc(-c2cncn2-c2cc(OC)c(OC)c(OC)c2)cc1` [listing 1 of 2 here], the pKa in data set [16] was determined as 6.82. The results for the IC50 in data set [4] (huvec), in data set [5] (huvec) and in data set [8] (huvec) were 540 nM, 950 nM and 20000 nM, respectively.

`COc1ccc(-c2nccn2-c2cc(OC)c(OC)c(OC)c2)cc1`: the figures for the GI50 in data set [3], in data set [1] and in data set [2] were 4570 nM, 1580 nM and 1150 nM, respectively.

With `COc1ccc(-c2cncn2-c2cc(OC)c(OC)c(OC)c2)cc1` [listing 2 of 2 here], the GI50 in data set [3] is 257 nM; in data set [1] it was 363 nM; in [2], 170 nM. For the same compound, the IC50 in data set [4] (Homo sapiens, HUVEC, 72 h) came out at 600 nM; in [5] (huvec) it was 6530 nM; in data set [8] (Homo sapiens, HUVEC, 1 h), 36100 nM.

As for `COc1cc(-n2ccnc2-c2ccc3ccccc3c2)cc(OC)c1OC`, the figures for the GI50 in data set [3], in data set [1] and in data set [2] were 151 nM, 37 nM and 51 nM, respectively.
